UPR CHOP act: activators of apoptotic arm of unfolded protein response (CHOP) | 0.34% of 330,000 active | activation, % at 10 µM | CHO-CHOP luciferase reporter, UPR activation, luminescence; percent of tunicamycin response over DMSO baseline;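 active = at 10 µM dose, activation of 40% or more, normalized to positive control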;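 note: 100% = tunicamycin at 10 µg/mL and 0% = DMSO alone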
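assay system = CHO CHOP reporter cells | amount = 500 CHO-CHOP cells per well | buffer or medium = F12 with 10% FBS | incubation = 16-18 h cell attachment, then 6 h compound exposure, 37 °C | detection = luminescence read with Steady-Glo | read-out = percent activation relative to tunicamycin control | controls = tunicamycin high control, DMSO low control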
NOD2-RIPK2 inh: NOD2-RIPK2 protein interaction inhibition | O43353 | CHO BLA complementation NOD2-RIPK2, CCF4 ratio | inhibition, % at 4.98 µM | 0.38% of 360,000 active; in the data active = inhibition above about 21%;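 note: 0% = vehicle only and 100% = reference blocker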
TLR4-MyD88 BLA: blocks binding of human TLR4 to MyD88. O00206+Q99836. HeLa CL3-4 TLR4/MyD88 BLA complementation, FRET ratio. inhibition, % at 8.4 µM. 0.18% of 200,000 active; in the data active = inhibition above about 25%;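 note: 0% = vehicle and 100% = reference inhibitor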
CHOP inhibitor: CHOP inhibition in unfolded protein response | AID 2732 | inhibition, % at 10 µM | CHO-K1 CHOP-promoter luciferase, tunicamycin-induced, 15-18 h | 3.8% of 220,000 active;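 active = compounds that reduced the stress-induced luciferase reporter signal by more than about 70% of percent inhibition, limit read from the data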;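 note: 0% = tunicamycin plus vehicle and 100% = wells without tunicamycin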
TLR9-MyD88 block: inhibitors of human TLR9-MyD88 binding | CHO BLA complementation TLR9-MyD88, CCF4 FRET ratio | inhibition, % at 4.98 µM | 0.21% of 340,000 active | AID 504734;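 active = inhibition above the mean over all tested compounds plus 3 SD, cut at about 21% in these data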;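 note: 0% = DMSO only wells and 100% = clavulanate BLA inhibitor control wells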
XBP1 UPR activ: adaptive UPR (XBP1) activation; CHO-XBP1 luciferase reporter, IRE1-XBP1 UPR activation, luminescence; percent of tunicamycin response, DMSO as zero; activation, % at 20 µM; 0.33% of 330,000 active;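 active = versus positive control, 20 µM dose yields 30% or more activation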;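 note: 100% = tunicamycin at 10 µg/mL and 0% = DMSO only wells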
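Material: CHO-XBP1 cells stably carrying IRE1-XBP1-driven luciferase reporter | Medium: F12 with 10% serum | Compound dosing: 20 µM single concentration, DMSO 1% | Incubation: Overnight seeding at 37 °C, 6 h compound treatment at 37 °C | Detection: Steady-Glo luminescence read | Read-out basis: % activation of reporter signal versus tunicamycin and DMSO controls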
CHOP confirm: confirmation of CHOP induction inhibitors; inhibition, % at 10 µM; 45% of 2,100 active; shares compounds with CHOP inhibitor; AID 504437; CHO-CHOP promoter luciferase reporter, tunicamycin-induced, luminescence;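 active = mean of three repeat readings of reporter signal inhibition above a set limit, cut at about 70% in these data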;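 note: 0% = tunicamycin plus vehicle and 100% = wells lacking tunicamycin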
* hit, by the source's call; x = not tested or not shown. The entries come from a sample that favours hits as a whole.

SMILES	UPR CHOP act	NOD2-RIPK2 inh	TLR4-MyD88 BLA	CHOP inhibitor	TLR9-MyD88 block	XBP1 UPR activ	CHOP confirm
COc1ccc(Cl)cc1Nc1nc(NCCO)nc(N2CCCCC2)n1	2	5	x	x	9	3	x
CC(C)C[C@H](NC(=O)c1nc[nH]c1C(=O)N[C@@H](CCCCN)C(=O)OC(C)(C)C)C(=O)OC(C)(C)C	2	-5	x	x	0	-2	x
Cc1ccc(S(=O)(=O)NCC(C)n2nc(C)cc2C)cc1 (centres undefined)	1	-2	x	x	-8	0	x
Cc1ccc(OCC(=O)c2c(N)n(C)c(=O)n(C)c2=O)c([N+](=O)[O-])n1	-1	-12	x	x	-8	-1	x
S=c1[nH]nc(COc2ccccc2)n1/N=C/C(Cl)=C/c1ccccc1	-2	-3	1	103*	-3	1	-3
CC(C)C[C@H](NC(=O)c1nc[nH]c1C(=O)NCC(=O)OC(C)(C)C)C(=O)OCc1ccccc1	-2	-7	x	101*	-8	1	114*
CN(CC(=O)Nc1ccc(Cl)c(C(F)(F)F)c1)C(=O)CNC(=O)C1CCCCC1	-3	-2	x	x	4	-1	x
CC(NO)/C(=N\O)c1cccs1 (centres undefined)	1	3	-2	106*	5	-3	40
COc1ccc(NC(=O)Cn2c(=O)oc3cc(S(=O)(=O)N4CCCC4)ccc32)cc1	1	-8	x	x	-7	-3	x
CCOc1ccc(OCC(=O)Nc2ccc(OC)cc2[N+](=O)[O-])cc1	1	-8	7	18	-5	2	x
O=C(Cc1cccs1)N/N=C/C(Br)=C/c1ccccc1	3	5	5	104*	11	3	66
CSc1nc2c(cnn2-c2ccc(C)c(C)c2)c(=O)[nH]1	0	1	-4	100*	-4	5	111*
O=C(O)c1ccc(Cn2cnc3sc4c(c3c2=O)CCCC4)cc1	0	6	-2	21	-4	-5	x
Cc1ccc(Cl)cc1NC(=O)COC(=O)CC1CC2CCC1C2 (centres undefined)	-1	0	7	100*	6	-1	68
CCc1cccc2c1Sc1ccccc1CC2N1CCNCC1 (centres undefined)	6	-1	x	x	-2	6	x
Fc1cc(F)c2nc(Nc3nc4cc5c(cc4s3)OCO5)sc2c1	x	-6	-16	109*	-7	x	84*
O=S(=O)(c1cccs1)N1CCCCC1	x	-2	x	x	4	x	x
O=c1c(Cl)c(Cl)cnn1Cc1ccccc1Cl	x	x	24	111*	x	x	26
O=C(CC(NC(=O)c1ccccc1)c1ccccc1)Nc1cccc2ccccc12 (centres undefined)	-1	-6	-11	104*	2	-1	1
COc1cccc(NCc2cc(=O)oc3cc(C)c(O)cc23)c1	1	10	x	x	-3	-3	x
COc1ccc(NC(=S)NC(NC(=O)/C=C/c2ccccc2)C(Cl)(Cl)Cl)cc1 (centres undefined)	17	-23	1	107*	1	17	122*
CC1=CC(=O)C=C(C)C1=NOC(=O)/C=C\c1ccccc1	36	-9	3	101*	-6	1	-90
CCOC(=O)c1c(CNc2ccncc2)n(C)c2cc(Br)c(O)cc12	1	-4	-15	1	-2	-2	x
Nc1ccccc1CCc1ccccc1N	x	-3	x	x	-6	x	x
CC1=NN(c2ccc(C)c(C)c2)C(=O)/C1=C\C=C\c1ccc([N+](=O)[O-])o1	25	-5	10	108*	5	1	21
SMILES	UPR CHOP act	NOD2-RIPK2 inh	TLR4-MyD88 BLA	CHOP inhibitor	TLR9-MyD88 block	XBP1 UPR activ	CHOP confirm
COC(=O)C1=CN(c2ccc(C(C)(C)C)cc2)C(N)=C(C#N)C1c1cccc2ccccc12 (centres undefined)	x	-6	x	x	x	x	x
COc1ccc(OCc2cccc(C(=O)Nn3cc([N+](=O)[O-])cn3)c2)cc1	-11	-9	21	98*	-6	-7	123*
Cc1[nH]nc(N=CC2=C(O)CC(c3ccco3)CC2=O)c1-c1ccc(Cl)cc1 (centres undefined)	23	-1	1	105*	-2	7	80*
CC1CC(C)CN(S(=O)(=O)c2cccc3nsnc23)C1 (centres undefined)	3	-4	x	x	12	-8	x
O=C1C(Nc2ccccc2)=C/C(=N/S(=O)(=O)c2cccs2)c2ccccc21	x	-3	-37	108*	0	x	112*
Cc1ccsc1C(=O)OCC(=O)N1C(C)CCCC1C (centres undefined)	3	-2	x	x	-10	2	x
CC(=O)NC(CCC(=O)O)C(=O)O (centres undefined)	x	-4	x	x	-6	x	x
Cc1ccnc(NS(=O)(=O)c2ccc(NC(=O)C3CCCCC3)cc2)n1	1	-7	-12	27	-3	-2	x
Cn1c(SCC(=O)NCC2CCCO2)ncc(C(=O)Nc2ccccc2)c1=O (centres undefined)	11	-2	x	x	-2	0	x
Cc1c(C(=O)Nc2ccc3oc(-c4cccnc4)nc3c2)oc2ccccc12	-1	1	-1	100*	-1	9	-5
FC(F)(F)c1ccc(/C=N/NC(=S)NC2CCCCC2)cc1	-1	-12	-16	106*	1	-1	108*
CCOc1ccccc1CNC(=O)c1ccc(Sc2ccc(Cl)cc2)c(NC(C)=O)c1	-2	-6	-5	41	-8	-4	x
CC(=O)Nc1ccc(-c2cc(NC(C)=O)n(-c3ccccc3)n2)cc1	0	2	1	-10	-3	0	x
Cc1cc(S(=O)(=O)Nc2ccc3ccccc3c2)c(C)s1	-2	6	-4	111*	1	-1	52
O=C(CC1S/C(=N/N=C/c2cccs2)NC1=O)Nc1ccc(Cl)c(Cl)c1 (centres undefined)	3	-6	-13	104*	9	0	57
Cc1ccc(C(=O)OCC(=O)c2cc(C)n(CC3CCCO3)c2C)cc1 (centres undefined)	4	-2	-11	2	1	-2	x
O=C(c1ccccc1)N1CCN(CC(O)COCC2CC=CCC2)CC1 (centres undefined)	-2	-2	10	4	-7	2	x
CC(=O)c1cccc(NC(=O)C2Cc3c(-c4ccc(Cl)cc4)ccnc3O2)c1 (centres undefined)	x	2	x	x	x	x	x
